Reference: PubChem BioAssay AID623967 (Broad Institute, 2012)
Several values for one entry are separate records, joined by “and”; a condition that tells them apart may be missing. Equal entries are not always repeated. Activity calls are given as the source filed them.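 Rule for the calls: active = compounds whose fitted dose for half their peak growth loss is at most twice the top usable dose; inconclusive = flat curve with moderate growth loss, or a poor fit; inactive = the rest.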

system: not listed separately; assay: antifungal activity against fermenting C. glabrata – glucose medium, OD600, powder samples, set 3, dose response (AID 623967); conditions: Candida glabrata growth in glucose medium, OD600, 48 h; at 3 µM (top of the series)
Method in brief: (§1)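 material = Candida glabrata cells | medium = CSM-glucose medium | dosing = test compounds delivered into wells by pin transfer | incubation = 48 h growth exposure at 30 °C, static, humidified | detection = optical density at 600 nm | measure = fungal growth inhibition as decrease in OD600 signal | controls = amphotericin B at 10 µM as positive control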

Structure (SMILES) | activity change, negative = inhibition
CCOC(=O)N1C(=O)C2(CCCCC2)N(c2ccc(C)cc2)C1=S | -11.3% (inactive) and -13.1% (inactive)
CCOC(=O)N1C(=O)C2(CCCCC2)N(c2ccc(Cl)cc2)C1=S | -9.79% (inactive)
CCOC(=O)N1C(=O)C2(CCCCC2)N(c2cccc(C)c2)C1=S | -8.41% (inactive)
C/C=C/[C@@H]1[C@H]2C[C@@H](C)CC[C@@H]2C(C)=C[C@H]1C(=O)c1c(O)c(-c2ccc(O)cc2)c[nH]c1=O | -1.31% (inactive)
CCOC(=O)N1C(=O)C2(CCCCC2)N(c2ccccc2)C1=S | -11.4% (inactive)
CCOC(=O)N1C(=O)C2(CCCCC2)N(c2ccc(F)cc2)C1=S | -12.7% (inactive)
CCOC(=O)N1C(=O)C2(CCCCC2)N(c2ccc(C#N)cc2)C1=S | -6.49% (inactive)

system: Candida glabrata growth in glucose medium, OD600, 48 h; assay: as above; conditions: not given
Method in brief: as §1

Structure (SMILES) | AC50 [nM]
CC1/C=C/C=C\C=C\C=C\C=C\C=C\C=C\C(O[C@H]2OC(C)C(O)C(N)C2O)CC2OC(O)(CC(O)CC(O)C(O)CCC(O)CC(O)CC(=O)OC(C)C(C)C1O)CC(O)C2C(=O)O (stereo partly drawn) | 1220
